Calls of active or inactive are those of the source. No cut-off for these calls is given here.
What was measured:
Mus musculus [1] = assay: Antidiabetic activity in STZ-induced Kunming mouse model of diabetes assessed as down regulation of glucose-6-phosphatase expression level in liver at 62.5 to 125 m/kg, po administered QD administered via gavage for 4 weeks by Western blot analysis; format: functional, organism-based
Method in brief: (§1)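 Livers from diabetic mice after 28 days of daily gavage (31.25–125 mg/kg) were homogenized and spun at 14 000g, 4 °C. Proteins were run on 10% SDS-PAGE and transferred to PVDF, then blocked in 5% milk for 1 h. Primary antibodies (GK, PK, PFK, PCB, PEPCK, FBPase, G-6-Pase, p-IR Tyr999, p-IRS-1 Ser307) were applied for 1 h at 25 °C, followed by HRP anti-rabbit IgG and ECL detection. Mean ± SD, Duncan's test.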

Mus musculus [2] = assay: Antidiabetic activity in STZ-induced Kunming mouse model of diabetes assessed as increase in Lactococcus level in feces at 31.25 to 125 mg/kg, po administered QD administered via gavage for 4 weeks by 16S rDNA based DNA sequencing analysis; format: functional, organism-based
Mus musculus [3] = assay: Antidiabetic activity in STZ-induced Kunming mouse model of diabetes assessed as increase in hepatic glycogen level at 31.25 to 125 m/kg, po administered QD administered via gavage for 4 weeks; format: functional, organism-based
Method in brief: (§2)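 Diabetic mice (high-fat diet plus STZ 35 mg/kg i.p.) were dosed by gavage once daily for 28 days at 31.25–125 mg/kg. After an overnight fast at endpoint, liver and plasma were collected. ALT, hepatic glycogen and pyruvic acid were measured with commercial kits.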

Mus musculus [4] = assay: Antidiabetic activity in STZ-induced Kunming mouse model of diabetes assessed as increase in LPL mRNA level at 31.25 to 125 m/kg, po administered QD administered via gavage for 4 weeks by RT-PCR analysis; format: functional, organism-based
Method in brief: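 Liver RNA was Trizol-extracted and reverse-transcribed. qPCR ran 95 °C 10 min, then 45 cycles of 95 °C 15 s, 55 °C 20 s and 72 °C 30 s. LPL was normalized to β-actin and quantified by 2−ΔΔCt. Samples came from STZ/high-fat-diet diabetic mice gavaged daily for 28 days at 31.25–125 mg/kg.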

Mus musculus [5] = assay: Antidiabetic activity in STZ-induced Kunming mouse model of diabetes assessed as down regulation of PCB expression level in liver at 62.5 to 125 m/kg, po administered QD administered via gavage for 4 weeks by Western blot analysis; format: functional, organism-based; method in brief: as §1
Mus musculus [6] = assay: Antidiabetic activity in STZ-induced Kunming mouse model of diabetes assessed as increase in PK expression level in liver at 62.5 to 125 m/kg, po administered QD administered via gavage for 4 weeks by Western blot analysis; format: functional, organism-based; method in brief: as §1
Mus musculus [7] = assay: Antidiabetic activity in STZ-induced Kunming mouse model of diabetes assessed as decrease in Weis-sella level in feces at 31.25 to 125 mg/kg, po administered QD administered via gavage for 4 weeks by 16S rDNA based DNA sequencing analysis; format: functional, organism-based
Mus musculus [8] = assay: Antidiabetic activity in STZ-induced Kunming mouse model of diabetes assessed as decrease in Anaer-ostipes level in feces at 31.25 to 125 mg/kg, po administered QD administered via gavage for 4 weeks by 16S rDNA based DNA sequencing analysis; format: functional, organism-based
Mus musculus [9] = assay: Antidiabetic activity in po dosed STZ-induced Kunming mouse model of diabetes assessed as reduction in ALT activity administered QD administered via gavage for 4 weeks; format: functional, organism-based; method in brief: as §2
Mus musculus [10] = assay: Antidiabetic activity in STZ-induced Kunming mouse model of diabetes assessed as increase in Bifidobacterium level in feces at 31.25 to 125 mg/kg, po administered QD administered via gavage for 4 weeks by 16S rDNA based Illumina sequencing method; format: functional, organism-based
Mus musculus [11] = assay: Antidiabetic activity in STZ-induced Kunming mouse model of diabetes assessed as increase in Lactobacillus level in feces at 31.25 to 125 mg/kg, po administered QD administered via gavage for 4 weeks by 16S rDNA based Illumina sequencing method; format: functional, organism-based
Mus musculus [12] = assay: Antidiabetic activity in STZ-induced Kunming mouse model of diabetes assessed as decrease in Klebsiella level in feces at 62.5 to 125 mg/kg, po administered QD administered via gavage for 4 weeks by 16S rDNA based DNA sequencing analysis; format: functional, organism-based
Mus musculus [13] = assay: Antidiabetic activity in STZ-induced diabetic Kunming mouse assessed as increase in body weight gain at 62.5 to 125 mg/kg, po QD administered via gavage for 4 weeks and measured every 3 days for 28 day
Mus musculus [14] = assay: Antidiabetic activity in po dosed STZ-induced Kunming mouse model of diabetes assessed as increase in Bacteroidetes level in feces administered QD administered via gavage for 4 weeks by 16S rDNA based Illumina sequencing method; format: functional, organism-based
Mus musculus [15] = assay: Antidiabetic activity in STZ-induced Kunming mouse model of diabetes assessed as decrease in TC level at 125 m/kg, po administered QD administered via gavage for 4 weeks; format: functional, organism-based
Method in brief: (§3)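 STZ/high-fat-diet diabetic Kunming mice (n=10/group) were gavaged daily for 28 days at 31.25–125 mg/kg. After an overnight fast, orbital-sinus blood was taken and plasma was spun at 1000g, 4 °C. TC, TG and HDL-C were measured by kit. LDL-C was calculated by Friedewald: TC − (HDL-C + TG/2.2), with TG below 4.5 mmol/L. Data are mean ± SD, Duncan's test.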

Mus musculus [16] = assay: Antidiabetic activity in po dosed STZ-induced Kunming mouse model of diabetes assessed as reduction in fasting serum glucose level administered QD administered via gavage for 4 weeks and measured 2 weeks during compound dosing; format: functional, organism-based
Method in brief: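 Fasting serum glucose was taken from the tail tip on days 0, 7, 14, 21 and 28 in STZ (35 mg/kg i.p.)/high-fat-diet Kunming mice. Mice were gavaged once daily at 31.25, 62.5 or 125 mg/kg in 0.5 mL, n=10 per group.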

Mus musculus [17] = assay: Antidiabetic activity in po dosed STZ-induced Kunming mouse model of diabetes assessed as increase in IR phosphorylation at (Tyr 999 residues) expression in liver administered QD administered via gavage for 4 weeks by Western blot analysis; format: functional, organism-based; method in brief: as §1
Mus musculus [18] = assay: Antidiabetic activity in STZ-induced Kunming mouse model of diabetes assessed as increase in HDL-C level at 31.25 to 125 m/kg, po administered QD administered via gavage for 4 weeks; format: functional, organism-based; method in brief: as §3
Mus musculus [19] = assay: Antidiabetic activity in STZ-induced Kunming mouse model of diabetes assessed as decrease in Prevo-tellaceae UCG-001 level in feces at 62.5 to 125 mg/kg, po administered QD administered via gavage for 4 weeks by 16S rDNA based DNA sequencing analysis; format: functional, organism-based
Mus musculus [20] = assay: Antidiabetic activity in STZ-induced Kunming mouse model of diabetes assessed as down regulation of fructose-1-6-phosphatase expression level in liver at 31.25 to 125 m/kg, po administered QD administered via gavage for 4 weeks by Western blot analysis; format: functional, organism-based; method in brief: as §1

In the case of `OC[C@H]1NC[C@H](O)[C@@H](O)[C@@H]1O`, the Activity (Mus musculus [1]) is reported as “Active”, the Activity (Mus musculus [2]) is reported as “inactive” and the Activity (Mus musculus [3]) is reported as “Active”. For the same molecule, the Activity (Mus musculus [4]) was “Active”, the Activity (Mus musculus [5]) was “Active” and the Activity (Mus musculus [6]) was “Active”. The Activity (Mus musculus [7]) was “Active”, the Activity (Mus musculus [8]) was “Active” and the Activity (Mus musculus [9]) was “Dose-dependent effect”. The Activity (Mus musculus [10]) was “Active”, the Activity (Mus musculus [11]) was “Active” and the Activity (Mus musculus [12]) was “Active”. For the same molecule, the Activity (Mus musculus [13]) was “Active”, the Activity (Mus musculus [14]) was “Dose-dependent effect” and the Activity (Mus musculus [15]) was “Active”. The Activity (Mus musculus [16]) was “Dose-dependent effect”, the Activity (Mus musculus [17]) was “Dose-dependent effect” and the Activity (Mus musculus [18]) was “Active”. The Activity (Mus musculus [19]) was “Active” and the Activity (Mus musculus [20]) was “Active”.
